Converted amounts (≈) assume the structure as drawn.
Key:
Cryptococcus neoformans [1] = assay: Antifungal activity against Cryptococcus neoformans isolate T1444 after 48 hrs by micro broth dilution method; type: functional; details: isolate T1444, 48 h
How it was run: (§1)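 CLSI M27-A broth microdilution. Fungi at 10^6 cells/mL were grown in fresh BHI medium with samples at 1 pg/mL to 1 mg/mL, at 37 °C for 48 h. Growth was read daily by visible turbidity. MIC was the lowest concentration preventing growth. Inhibition was confirmed with resazurin (5 mg/100 mL PBS, pH 7.2) after a further 3 h at 37 °C. Amphotericin B was the positive control.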

Candida albicans = assay: Antimicrobial activity against Candida albicans ATCC 10231 after 48 hrs by microbroth dilution method; type: functional; details: ATCC 10231, 48 h; how it was run: as §1
Candida parapsilosis [2] = assay: Antifungal activity against Candida parapsilosis ATCC 22019 after 48 hrs by micro broth dilution method; details: Lodderomyces parapsilosis, ATCC 22019, 48 h
[3] = Hemolytic activity in human RBC after 1 hr by spectrophotometric method; type: ADME, cell-based, Erythrocyte; details: human red blood cells (erythrocytes)
How it was run: (§2)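 Sample solutions (2000 to 15.6 μg/mL before mixing) were incubated with a 4% human O+ erythrocyte suspension in PBS (1:4 by volume) for 1 h at 37 °C. PBS was then added, and lysis was read at 590 nm. PBS served as the negative control and water as the positive control.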

Cryptococcus neoformans [4] = assay: Antifungal activity against Cryptococcus neoformans isolate T1444 assessed as FIC index after 48 hrs in presence of amphotericin B by micro broth dilution method; type: functional
How it was run: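 Checkerboard dose matrix in microplates. Sample and amphotericin B were each used below their single-agent MICs. Inoculum was 10^3 cells/mL, incubated at room temperature for 48 h. Growth was read visually and confirmed with resazurin. FIC for each agent is the MIC in combination divided by the MIC alone, and FICindex is the sum of the two FICs. Synergy is <0.5, additive is >0.5 to ≤1, and antagonism is >4.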

Cryptococcus neoformans [5] = assay: Antifungal activity against Cryptococcus neoformans ATCC 24067 after 48 hrs by micro broth dilution method; type: functional; details: ATCC 24067, 48 h; how it was run: as §1
Erythrocyte = assay: Hemolytic activity in human RBC at MIC after 1 hr by spectrophotometric method; type: ADME, cell-based; how it was run: as §2
Candida parapsilosis [6] = assay: Antifungal activity against Candida parapsilosis ATCC 22019 after 24 hrs by micro broth dilution method; type: functional; details: Lodderomyces parapsilosis, ATCC 22019, 24 h

Compound	MIC (Cryptococcus neoformans [1]) [µg/mL]	MIC (Candida albicans) [µg/mL]	MIC (Candida parapsilosis [2]) [µg/mL]	MIC (Cryptococcus neoformans [5]) [µg/mL]	MIC (Candida parapsilosis [6]) [µg/mL]	HC50 at 1 h [3] [µg/mL]	fractional inhibitory concentration index (FICI) (Cryptococcus neoformans [4])	Activity (Erythrocyte)
C[C@@H]1[C@H](O)[C@@H](C)/C=C/C=C/C=C/C=C/C=C/C=C/C=C/[C@H](O[C@@H]2O[C@H](C)[C@@H](O)[C@H](N)[C@@H]2O)C[C@@H]2O[C@](O)(C[C@@H](O)C[C@@H](O)[C@H](O)CC[C@@H](O)C[C@@H](O)CC(=O)O[C@H]1C)C[C@H](O)[C@H]2C(=O)O [AMPHOTERICIN B]	0.125 (≈ 0.135 µM)	0.25 (≈ 0.271 µM)	0.125 (≈ 0.135 µM)	0.125 (≈ 0.135 µM)	–	–	–	–
C[C@@H]1O[C@@H](O[C@@H]2[C@@H](O)[C@H](OCCc3ccc(O)c(O)c3)O[C@H](COC(=O)/C=C/c3ccc(O)c(O)c3)[C@H]2O)[C@H](O)[C@H](O)[C@H]1O [ISOACTEOSIDE]	> 125	–	–	–	–	–	–	–
C[C@@H]1O[C@@H](O[C@@H]2[C@@H](O)[C@H](OCCc3ccc(O)c(O)c3)O[C@H](CO)[C@H]2OC(=O)/C=C/c2ccc(O)cc2)[C@H](O)[C@H](OC(=O)/C=C/c2ccc(O)c(O)c2)[C@H]1O	125 (≈ 162 µM)	> 125	–	–	> 125	–	–	–
C[C@@H]1O[C@@H](O[C@@H]2[C@@H](O)[C@H](OCCc3ccc(O)c(O)c3)O[C@H](CO)[C@H]2OC(=O)/C=C/c2ccc(O)c(O)c2)[C@H](O)[C@H](O)[C@H]1O [ACETOSIDE]	62.5 (≈ 100 µM)	> 125	125 (≈ 200 µM)	62.5 (≈ 100 µM)	–	1000	0.72	Non-Toxic
COc1ccc(-c2cc(=O)c3c(O)cc(O[C@@H]4O[C@H](CO[C@@H]5O[C@@H](C)[C@H](O)[C@@H](O)[C@H]5O)[C@@H](O)[C@H](O)[C@H]4O)cc3o2)cc1 [ACACIIN]	125 (≈ 211 µM)	> 125	> 125	–	–	–	–	–

The next lines start with results.

MIC (Cryptococcus neoformans [1]) [µg/mL]	MIC (Candida albicans) [µg/mL]	MIC (Candida parapsilosis [2]) [µg/mL]	MIC (Cryptococcus neoformans [5]) [µg/mL]	MIC (Candida parapsilosis [6]) [µg/mL]	Compound	HC50 at 1 h [3] [µg/mL]	fractional inhibitory concentration index (FICI) (Cryptococcus neoformans [4])	Activity (Erythrocyte)
62.5 (≈ 81.1 µM)	> 125	> 125	–	–	C[C@@H]1O[C@@H](OC[C@H]2O[C@@H](OCCc3ccc(O)c(O)c3)[C@H](O)[C@@H](O[C@@H]3O[C@@H](C)[C@H](O)[C@@H](O)[C@H]3O)[C@@H]2OC(=O)/C=C/c2ccc(O)c(O)c2)[C@H](O)[C@H](O)[C@H]1O [POLIUMOSIDE]	–	–	–
31.2 (≈ 50 µM)	> 125	> 125	31.2 (≈ 50 µM)	–	C[C@@H]1O[C@@H](OC[C@H]2O[C@@H](OCCc3ccc(O)c(O)c3)[C@H](O)[C@@H](O)[C@@H]2OC(=O)/C=C/c2ccc(O)c(O)c2)[C@H](O)[C@H](O)[C@H]1O [FORSYTHIASIDE]	1000	0.5	Non-Toxic
15.6 (≈ 19.8 µM)	> 125	125 (≈ 159 µM)	–	–	C[C@@H]1O[C@@H](O[C@@H]2[C@@H](O)[C@H](OCCc3ccc(O)c(O)c3)O[C@H](CO)[C@H]2OC(=O)/C=C/c2ccc(O)c(O)c2)[C@H](O)[C@H](O)[C@H]1OC(=O)/C=C/c1ccc(O)c(O)c1	–	–	–

— ChEMBL document CHEMBL4422693, “Antifungal Phenylpropanoid Glycosides from Lippia rubella” (J Nat Prod, 2019)
